PvdQ inh – P. aeruginosa PvdQ acylase inhibitors, primary screen, biochemical, fluorescence, plate reader and imaging, single point. PvdQ acylase [Pseudomonas aeruginosa LESB58]. purified PvdQ acylase. inhibition, % at 10 µM. hit rate 0.063% among 340,000; in the data active means inhibition above about 30%, passing the limit was not always enough;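 further: 0% = vehicle neutral wells and 100% = reference inhibitor wells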
VIM-2 inh – VIM-2 metallo-beta-lactamase inhibitors, primary screen, biochemical, epi-absorbance readout, Pseudomonas aeruginosa enzyme | purified VIM-2, nitrocefin hydrolysis, epi-absorbance fluorescence | inhibition, % at 5.6 µM | hit rate 0.89% among 290,000;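 active means inhibition above the mean of all tested compounds plus 3 SD, cutoff set per screening run, cut at about 7.5% in these data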;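 further: red hydrolysis product quenches plate fluorescence so inhibitors raise well fluorescence; 0% = enzyme with DMSO and 100% = DMSO without enzyme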
CR mimetic SO – reduction of superoxide in aged yeast, primary screen, HTS; S. cerevisiae aged cells, superoxide DHE fluorescence; stronger effect = lower value; superoxide response (% of plate mean), % at 10 µM; hit rate 0.18% among 330,000;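 active means superoxide response under a set limit, about three screen SD below normal, cut at about 65% in these data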;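 further: yeast aged for seven days with compound at 30 °C before DHE staining; 100% = average MFI of all compound-treated wells on the plate with controls excluded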
PHOSPHO1 inh – PubChem AID 1565; Phosphoethanolamine/phosphocholine phosphatase (Homo sapiens), Q8TCT1; recombinant PHOSPHO1, absorbance phosphatase assay; inhibition, % at 13.3 µM; hit rate 1.1% among 290,000; in the data active means inhibition above about 60%
Target sequence (Q8TCT1 whole entry, looked up): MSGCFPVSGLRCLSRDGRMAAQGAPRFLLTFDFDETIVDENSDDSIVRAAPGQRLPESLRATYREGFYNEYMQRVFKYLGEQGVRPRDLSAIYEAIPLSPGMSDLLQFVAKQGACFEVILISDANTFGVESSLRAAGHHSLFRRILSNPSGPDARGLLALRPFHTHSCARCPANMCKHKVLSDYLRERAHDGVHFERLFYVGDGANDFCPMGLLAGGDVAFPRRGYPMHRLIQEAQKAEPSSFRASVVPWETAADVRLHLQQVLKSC
IMP-1 inhibitor – IMP-1 metallo-beta-lactamase inhibitors, primary screen, biochemical, epi-absorbance readout, Pseudomonas aeruginosa enzyme. metallo-beta-lactamase IMP-1 (Pseudomonas aeruginosa). purified IMP-1, nitrocefin hydrolysis, epi-absorbance fluorescence. inhibition, % at 5.6 µM. hit rate 0.45% among 290,000;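 active means inhibition above the mean plus 3 SD of all compounds in the same screening run, cut at about 4.5% in these data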;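 further: 0% = IMP-1 with DMSO and 100% = DMSO wells lacking enzyme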
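System: purified recombinant IMP-1 beta-lactamase. Medium: Zinc- and detergent-supplemented HEPES buffer, pH 7.1. Compound: one 5.6 µM dose […]. Schedule: 15 min preincubation plus 25 min reaction at 25 °C. Technique: Epi-absorbance fluorescence, 480 nm excitation, 530 nm emission.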
Numbers without * were called inactive. An excerpt weighted towards active compounds, which were near 2.2% of everything screened.

Results for Cc1ccc(/C=C2\SC(=S)N(c3cccnc3)C2=O)o1 ?
PvdQ inh: 0; VIM-2 inh: 1; CR mimetic SO: 89; PHOSPHO1 inh: -3; IMP-1 inhibitor: 5.9*

How did CCOc1cccc(C(=O)Nc2ccc3ccccc3c2)c1 do in these assays?
PvdQ inh: -13; VIM-2 inh: 0; CR mimetic SO: 116; PHOSPHO1 inh: 14; IMP-1 inhibitor: -2

How did COC(=O)c1cc(C(=O)OC)cc(N2C(=O)CC(NNC(=O)c3ccccc3Cl)C2=O)c1 (stereo not drawn) do in these assays?
PvdQ inh: -8; VIM-2 inh: 9.6*; CR mimetic SO: 110; PHOSPHO1 inh: -8; IMP-1 inhibitor: -1

How did CN(/N=C/c1cc([N+](=O)[O-])ccc1O)c1ccccc1 do in these assays?
PvdQ inh: -2; VIM-2 inh: -2; CR mimetic SO: 103; PHOSPHO1 inh: 11; IMP-1 inhibitor: -3

How did Cc1ccc(NC(=O)C2=C(C(=O)O)CCCC2)cc1Br do in these assays?
PvdQ inh: -16; VIM-2 inh: 3; CR mimetic SO: 103; PHOSPHO1 inh: 34; IMP-1 inhibitor: 13*

How did Cc1nn(C)cc1S(=O)(=O)N1CCCCC1C (stereo not drawn) do in these assays?
PvdQ inh: 5; VIM-2 inh: -4; CR mimetic SO: 97; PHOSPHO1 inh: 48; IMP-1 inhibitor: -3

Results for Cc1ccc(C23CC4CC(CC(NC(=O)NCCN(C)C)(C4)C2)C3)cc1 ?
PvdQ inh: -10; VIM-2 inh: -1; CR mimetic SO: 99; PHOSPHO1 inh: -4; IMP-1 inhibitor: -5

Results for CCc1ccc(N(CC(=O)NC(C)C)C(=O)CCC(=O)Nc2nccs2)cc1 ?
PvdQ inh: -17; VIM-2 inh: -1; CR mimetic SO: 96; PHOSPHO1 inh: 37; IMP-1 inhibitor: 2

How did CC(=O)c1csc(CS(=O)(=O)c2ccccn2)n1 do in these assays?
PvdQ inh: -15; VIM-2 inh: -3; CR mimetic SO: 106; PHOSPHO1 inh: 61*; IMP-1 inhibitor: -2

How did O=[N+]([O-])/C(=C\Nc1ccccc1)S(=O)(=O)c1ccccc1 do in these assays?
PvdQ inh: -11; VIM-2 inh: 2; CR mimetic SO: 99; PHOSPHO1 inh: 20; IMP-1 inhibitor: -2

Results for Fc1ccc(-n2c(-c3ccc4ccccc4n3)n[nH]c2=S)cc1 ?
PvdQ inh: 0; VIM-2 inh: 1; CR mimetic SO: 112; PHOSPHO1 inh: 60*; IMP-1 inhibitor: 0

How did O=C(O)C1C2C=CC(C2)C1C(=O)Nc1ccccc1Br (stereo not drawn) do in these assays?
PvdQ inh: -21; VIM-2 inh: 0; CR mimetic SO: 93; PHOSPHO1 inh: 14; IMP-1 inhibitor: 32*

How did O=c1c(C(c2ccc(O)cc2)c2c(O)nc3n(c2=O)CCS3)c(O)nc2n1CCS2 do in these assays?
PvdQ inh: 2; VIM-2 inh: -2; CR mimetic SO: 99; PHOSPHO1 inh: 40; IMP-1 inhibitor: -3

How did C=CC[C@@H]1C=C[C@H](O/N=C/c2ccc(C(=O)N3[C@H](c4ccc(C)cc4)[C@@H](C)CC[C@H]3C(=O)OC)cc2)[C@@H](CO)O1 do in these assays?
VIM-2 inh: -1; CR mimetic SO: 102; PHOSPHO1 inh: 11; IMP-1 inhibitor: -1

Results for CN(C)c1ccnc2sc3c(NCC(O)CO)ncnc3c12 (stereo not drawn) ?
PvdQ inh: -11; VIM-2 inh: 8.3*; CR mimetic SO: 107; PHOSPHO1 inh: 0; IMP-1 inhibitor: -1

How did COc1ccc(NC(=S)NNC(=O)Cn2nc([N+](=O)[O-])cc2C)cc1 do in these assays?
PvdQ inh: -1; VIM-2 inh: 2; CR mimetic SO: 120; PHOSPHO1 inh: 79*; IMP-1 inhibitor: -2

What do the screens show for `COc1ccccc1NC(=O)C1=C(C)NC(=O)NC1c1cccc(OC)c1OC` (stereo not drawn)?
PvdQ inh: 1; VIM-2 inh: -3; CR mimetic SO: 103; PHOSPHO1 inh: 5; IMP-1 inhibitor: -3

Results for O=c1c2cc(Cl)ccc2oc2nc3n(c(=O)c12)CCCS3 ?
PvdQ inh: -9; VIM-2 inh: 9.7*; CR mimetic SO: 120; PHOSPHO1 inh: 30; IMP-1 inhibitor: 1

What do the screens show for `COc1ccccc1Nc1ccc(C(=O)NCc2cccs2)cn1`?
PvdQ inh: -21; VIM-2 inh: -3; CR mimetic SO: 104; PHOSPHO1 inh: 41; IMP-1 inhibitor: -2

What do the screens show for `COc1ccc(-n2c(SC3CCOC3=O)nc3ccccc3c2=O)cc1OC` (stereo not drawn)?
PvdQ inh: 15; VIM-2 inh: -1; CR mimetic SO: 103; PHOSPHO1 inh: 66*; IMP-1 inhibitor: -4

How did COc1ccc(-c2csc(Nc3cccnc3)n2)cc1OC do in these assays?
PvdQ inh: 5; VIM-2 inh: 12*; CR mimetic SO: 83; PHOSPHO1 inh: 24; IMP-1 inhibitor: -2

How did Cc1cccc(N2CCN(C(=O)CCc3nc4ccccc4c(=O)[nH]3)CC2)c1C do in these assays?
PvdQ inh: -11; CR mimetic SO: 104

How did COc1ccc(CN2C(=O)c3ccccc3C2=O)cc1C(=O)N(C)CC(=O)Nc1ccc(F)cc1 do in these assays?
PvdQ inh: -14; CR mimetic SO: 97

How did O=C(CSc1ccc(-c2cccc([N+](=O)[O-])c2)nn1)N1CCCC1 do in these assays?
PvdQ inh: -15; VIM-2 inh: -1; CR mimetic SO: 117; PHOSPHO1 inh: 9; IMP-1 inhibitor: -2

How did O=C(OC(C(=O)Nc1cccc(C(F)(F)F)c1)c1ccccc1)C1CCCCC1 (stereo not drawn) do in these assays?
PvdQ inh: -14; VIM-2 inh: -2; CR mimetic SO: 98; PHOSPHO1 inh: 4; IMP-1 inhibitor: -3

How did COc1ccc(N=c2ssnc2Cl)cc1 do in these assays?
PvdQ inh: -5; VIM-2 inh: -3; CR mimetic SO: 91; PHOSPHO1 inh: 77*; IMP-1 inhibitor: -4

How did O=C(O)c1cc(-c2ccc(/C=C3/SC(=S)N(Cc4ccccc4)C3=O)o2)ccc1Cl do in these assays?
PvdQ inh: -9; VIM-2 inh: -1; PHOSPHO1 inh: 65*; IMP-1 inhibitor: 0

How did CC(C)(C)n1nc2c(c1NC(=O)c1cccc(Cl)c1)CS(=O)(=O)C2 do in these assays?
PvdQ inh: 10; VIM-2 inh: -6; CR mimetic SO: 96; PHOSPHO1 inh: 65*; IMP-1 inhibitor: -3

How did Cc1nn(-c2ccccc2)nc1CNC(=O)C1CCC1 do in these assays?
PvdQ inh: -12; VIM-2 inh: -2; CR mimetic SO: 98; PHOSPHO1 inh: 51; IMP-1 inhibitor: -1

How did C=CCCC(=O)Nc1nc(C)c(-c2csc(Nc3cccc(OC)c3)n2)s1 do in these assays?
PvdQ inh: -6; VIM-2 inh: -1; CR mimetic SO: 102; PHOSPHO1 inh: 104*; IMP-1 inhibitor: 3

How did CCOc1ccc(N2CC(=O)SC2=S)cc1 do in these assays?
PvdQ inh: -3; VIM-2 inh: -3; CR mimetic SO: 111; PHOSPHO1 inh: 30; IMP-1 inhibitor: -3

What do the screens show for `S=C(NCCCN1CCOCC1)NCCCN1CCOCC1`?
PvdQ inh: 6; VIM-2 inh: -2; CR mimetic SO: 105; PHOSPHO1 inh: 46; IMP-1 inhibitor: -5
